The values below come from ChEMBL document CHEMBL1671714, “High-level azithromycin resistance occurs in Neisseria gonorrhoeae as a result of a single point mutation in the 23S rRNA genes” (2010).

Experiment [1] concerns Neisseria gonorrhoeae. Kind of experiment: Antimicrobial activity against Neisseria gonorrhoeae isolate 254921 NG-MAST sequence type 649 by Etest. The class given is functional. The method in brief: (§1)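 Isolates were revived from −80°C cryopreservative stocks by 18 to 20 h of growth on GC agar base with 1% IsoVitaleX at 36°C under 5% CO2, then subcultured. Erythromycin and azithromycin MICs were read by Etest.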

The test system of experiment [2] is Neisseria gonorrhoeae. The experiment is described as follows: microbe, parasite or virus in culture.
The subject of experiment [3] is Neisseria gonorrhoeae. Kind of experiment: Antimicrobial activity against Neisseria gonorrhoeae harboring A2059G mutation in 23S rRNA V domain allele 1, allele 2, allele 3 and allele 4 by Etest. The class given is functional. The method in brief: as §1
Experiment [4] concerns Neisseria gonorrhoeae. Kind of experiment: microbe, parasite or virus in culture. As to conditions: isolate 352521.
Experiment [5] deals with Neisseria gonorrhoeae. Kind of experiment: Antimicrobial activity against Neisseria gonorrhoeae C2611T mutation in 23S rRNA domain V allele 3 by Etest. The class given is functional. An outline of the steps: as §1
Experiment [6] concerns Neisseria gonorrhoeae. The experiment is described as follows: Antimicrobial activity against Neisseria gonorrhoeae harboring A2059G mutation in 23S rRNA domain V allele 4 by Etest. The class given is functional. An outline of the steps: as §1
The test system of experiment [7] is Neisseria gonorrhoeae. The experiment is described as follows: microbe, parasite or virus in culture. This is another data set of the same source.
Experiment [8] has as its system Neisseria gonorrhoeae. Kind of experiment: Antimicrobial activity against Neisseria gonorrhoeae harboring A2059G mutation in 23S rRNA V domain allele 1, allele 3 and allele 4 by Etest. The class given is functional. An outline of the steps:
as §1

Experiment [9] relates to Neisseria gonorrhoeae. The experiment is described as follows: Antimicrobial activity against Neisseria gonorrhoeae isolate 136 NG-MAST sequence type 1704 harboring A2059G mutation in 23S rRNA V domain allele 1, allele 2, allele 3 and allele 4 selected after 0.5 to 8 mg/L of erythromycin by Etest. The class given is functional. An outline of the steps:
(§2)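 Single-colony expansions of the parent isolate (~1 × 10^8 CFU by viable count) were spread on GC agar with 1% IsoVitaleX containing erythromycin in 2-fold steps from 0.5 to 8.0 mg/liter, and incubated 24 h at 36°C under 5% CO2. Growth on the highest-concentration plate was subcultured, confirmed as gonococcus (Gram stain, oxidase, Phadebact GC), and azithromycin and erythromycin MICs were read by Etest. Passages were run in duplicate.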

Experiment [10] deals with Neisseria gonorrhoeae. Kind of experiment: microbe, parasite or virus in culture. As to conditions: isolate 136.
For experiment [11], the system named is Neisseria gonorrhoeae. Kind of experiment: Antimicrobial activity against Neisseria gonorrhoeae isolate 352521 NG-MAST sequence type 1443 harboring A2059G mutation in 23S rRNA V domain allele 1, allele 2, allele 3 and allele 4 selected after 0.5 to 8 mg/L of erythromycin by Etest. The class given is functional. An outline of the steps:
as §2

The test system of experiment [12] is Neisseria gonorrhoeae. Kind of experiment: Antimicrobial activity against Neisseria gonorrhoeae isolate 254921 NG-MAST sequence type 649 selected after 2 to 8 mg/L of compound by Etest. The class given is functional.
Experiment [13] concerns Neisseria gonorrhoeae. Kind of experiment: Antimicrobial activity against Neisseria gonorrhoeae expressing wild type 23S rRNA by Etest. The class given is functional. The method in brief:
as §1

The test system of experiment [14] is Neisseria gonorrhoeae. The experiment is described as follows: Antimicrobial activity against Neisseria gonorrhoeae harboring A2059G mutation in 23S rRNA V domain allele 1, allele 2 and allele 4 by Etest. The class given is functional. An outline of the steps: as §1
For experiment [15], the system named is Neisseria gonorrhoeae. The experiment is described as follows: Antimicrobial activity against Neisseria gonorrhoeae isolate 252611 NG-MAST sequence type 470 harboring A2059G mutation in 23S rRNA V domain allele 1, allele 2, allele 3 and allele 4 selected after 0.5 to 8 mg/L of erythromycin by Etest. The class given is functional. The method in brief:
as §2

Experiment [16] has as its system Neisseria gonorrhoeae. Kind of experiment: Antimicrobial activity against Neisseria gonorrhoeae isolate 252611 NG-MAST sequence type 470 harboring A2059G mutation in 23S rRNA V domain allele 2 by Etest. The class given is functional. An outline of the steps: as §1
For experiment [17], the system named is Neisseria gonorrhoeae. Kind of experiment: Antimicrobial activity against Neisseria gonorrhoeae harboring A2059G mutation in 23S rRNA domain V allele 2 by Etest. The class given is functional. The method in brief:
as §1

Experiment [18] concerns Neisseria gonorrhoeae. The experiment is described as follows: Antimicrobial activity against Neisseria gonorrhoeae isolate 254921 NG-MAST sequence type 649 selected after 4 mg/L of erythromycin by Etest. The class given is functional, organism-based.

Molecules are shown by their SMILES. Converted amounts (≈) assume the structure as drawn. The source made the active and inactive calls. The rule behind the calls is not given here. A value given as a limit tells only on which side of the number the result lay.

As to `CC[C@H]1OC(=O)[C@H](C)[C@@H](O[C@H]2C[C@@](C)(OC)[C@@H](O)[C@H](C)O2)[C@H](C)[C@@H](O[C@@H]2O[C@H](C)C[C@H](N(C)C)[C@H]2O)[C@](C)(O)C[C@@H](C)CN(C)[C@H](C)[C@@H](O)[C@]1(C)O` [AZITHROMYCIN], the MIC is 0.25 µg/mL (≈ 0.334 µM) in the experiment with Neisseria gonorrhoeae [1]; 2 µg/mL (≈ 2.67 µM) in the experiment on Neisseria gonorrhoeae [2]; no less than 256 µg/mL against Neisseria gonorrhoeae [3]; 0.25 µg/mL (≈ 0.334 µM) against Neisseria gonorrhoeae [4]; 0.06 µg/mL (≈ 0.0801 µM) with Neisseria gonorrhoeae [5]; 0.06 µg/mL (≈ 0.0801 µM) in the experiment on Neisseria gonorrhoeae [6]. Moreover, the MIC in the experiment with Neisseria gonorrhoeae [7] was 2 µg/mL (≈ 2.67 µM); against Neisseria gonorrhoeae [8], no less than 256 µg/mL; in the experiment with Neisseria gonorrhoeae [9], greater than 256 µg/mL; with Neisseria gonorrhoeae [10], 0.25 µg/mL (≈ 0.334 µM); in the experiment with Neisseria gonorrhoeae [11], greater than 256 µg/mL; in the experiment on Neisseria gonorrhoeae [12] it was 1.5 µg/mL (≈ 2 µM). Further, the MIC with Neisseria gonorrhoeae [13] is 0.06 µg/mL (≈ 0.0801 µM); in the experiment with Neisseria gonorrhoeae [14], no less than 256 µg/mL; against Neisseria gonorrhoeae [15], greater than 256 µg/mL; against Neisseria gonorrhoeae [16], 0.38 µg/mL (≈ 0.507 µM); against Neisseria gonorrhoeae [17], 0.06 µg/mL (≈ 0.0801 µM).
For the compound `CC[C@H]1OC(=O)[C@H](C)[C@@H](O[C@H]2C[C@@](C)(OC)[C@@H](O)[C@H](C)O2)[C@H](C)[C@@H](O[C@@H]2O[C@H](C)C[C@H](N(C)C)[C@H]2O)[C@](C)(O)C[C@@H](C)C(=O)[C@H](C)[C@@H](O)[C@]1(C)O` [ERYTHROMYCIN], the MIC was 3 µg/mL (≈ 4.09 µM) in the experiment with Neisseria gonorrhoeae [1] and 4 µg/mL (≈ 5.45 µM) in the experiment with Neisseria gonorrhoeae [12]. Moreover, in the experiment with Neisseria gonorrhoeae [18], the result was Active.
